{"source": "paper PMC6263940", "about": "(Nature chemical biology, 2018)", "key": {"[1]": {"biological_target": "T1, mouse brain serine hydrolases (Mus musculus, UniProt Q9QXM0)", "T1 sequence (Q9QXM0 1-425)": "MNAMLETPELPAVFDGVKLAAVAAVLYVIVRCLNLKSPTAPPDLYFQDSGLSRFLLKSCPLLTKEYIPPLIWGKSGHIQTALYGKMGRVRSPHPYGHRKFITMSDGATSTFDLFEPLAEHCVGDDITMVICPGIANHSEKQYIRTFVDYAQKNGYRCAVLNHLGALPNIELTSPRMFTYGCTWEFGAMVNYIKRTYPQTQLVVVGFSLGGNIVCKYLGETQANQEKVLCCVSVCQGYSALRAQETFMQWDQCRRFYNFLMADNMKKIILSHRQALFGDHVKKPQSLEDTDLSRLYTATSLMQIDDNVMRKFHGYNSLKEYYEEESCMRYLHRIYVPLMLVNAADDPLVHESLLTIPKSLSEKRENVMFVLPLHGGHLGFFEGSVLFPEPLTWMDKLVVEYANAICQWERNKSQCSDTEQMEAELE", "type": "biochemical", "details": "MS-ABPP, mouse brain membrane proteome, 1 μM"}, "[2]": {"test_system": "mouse brain serine hydrolases", "type": "biochemical", "details": "gel-based ABPP 0.1 or 2 μM; MS-based ABPP 1 μM"}, "ABHD12": {"biological_target": "T2, ABHD12 (Homo sapiens, UniProt Q8N2K0)", "T2 sequence (Q8N2K0 1-398)": "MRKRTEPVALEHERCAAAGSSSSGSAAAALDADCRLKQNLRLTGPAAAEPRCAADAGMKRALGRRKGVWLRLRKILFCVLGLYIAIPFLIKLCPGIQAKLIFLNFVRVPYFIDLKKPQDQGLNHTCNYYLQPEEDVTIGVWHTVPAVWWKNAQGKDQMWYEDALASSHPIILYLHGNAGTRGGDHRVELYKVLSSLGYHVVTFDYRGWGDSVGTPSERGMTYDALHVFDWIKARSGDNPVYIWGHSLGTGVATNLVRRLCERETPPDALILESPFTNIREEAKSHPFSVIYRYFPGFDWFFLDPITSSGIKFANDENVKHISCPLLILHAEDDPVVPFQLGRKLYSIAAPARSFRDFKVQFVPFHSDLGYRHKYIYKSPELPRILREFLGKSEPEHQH", "assay": "In situ treatment of THP-1 cells, competitive gel-based ABPP with JJH350 probe", "type": "cell-based", "details": "1 μM, 4 h in situ", "procedure,_shortened": "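Whole THP-1 cells exposed to test compound or DMSO for 4 h at 37 °C, 5% CO₂, then washed twice with ice-cold DPBS. Proteome (1 mg/mL) labelled with JJH350 (2 μM final, 45 min, 37 °C), clicked by CuAAC and resolved on gel. ABHD12 band intensity is expressed relative to the control-treated sample, set to 100%.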"}, "[3]": {"biological_target": "T3, serine hydrolases in THP-1 cells (Homo sapiens, UniProt P08910)", "T3 sequence (P08910 1-425)": "T1 sequence (Q9QXM0 1-425) with R194K, Q198L, S412L, M420V, E423D", "assay": "ABPP-SILAC", "type": "cell-based"}, "THP-1 cells": {"test_system": "THP-1 cells", "assay": "Targeted LC-MS of", "type": "cell-based, human", "details": "4 h", "procedure,_shortened": "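THP-1 cells (6 million in 10 mL) incubated with test compound or DMSO for 4 h at 37 °C, 5% CO₂. Cells washed twice with ice-cold DPBS and stored at −80 °C, then analysed by targeted LC-MS metabolomics for lyso-PS and PS species.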"}, "mouse PLA2G6": {"biological_target": "T4, mouse PLA2G6 (Mus musculus, UniProt P97819)", "T4 sequence (P97819 1-807)": "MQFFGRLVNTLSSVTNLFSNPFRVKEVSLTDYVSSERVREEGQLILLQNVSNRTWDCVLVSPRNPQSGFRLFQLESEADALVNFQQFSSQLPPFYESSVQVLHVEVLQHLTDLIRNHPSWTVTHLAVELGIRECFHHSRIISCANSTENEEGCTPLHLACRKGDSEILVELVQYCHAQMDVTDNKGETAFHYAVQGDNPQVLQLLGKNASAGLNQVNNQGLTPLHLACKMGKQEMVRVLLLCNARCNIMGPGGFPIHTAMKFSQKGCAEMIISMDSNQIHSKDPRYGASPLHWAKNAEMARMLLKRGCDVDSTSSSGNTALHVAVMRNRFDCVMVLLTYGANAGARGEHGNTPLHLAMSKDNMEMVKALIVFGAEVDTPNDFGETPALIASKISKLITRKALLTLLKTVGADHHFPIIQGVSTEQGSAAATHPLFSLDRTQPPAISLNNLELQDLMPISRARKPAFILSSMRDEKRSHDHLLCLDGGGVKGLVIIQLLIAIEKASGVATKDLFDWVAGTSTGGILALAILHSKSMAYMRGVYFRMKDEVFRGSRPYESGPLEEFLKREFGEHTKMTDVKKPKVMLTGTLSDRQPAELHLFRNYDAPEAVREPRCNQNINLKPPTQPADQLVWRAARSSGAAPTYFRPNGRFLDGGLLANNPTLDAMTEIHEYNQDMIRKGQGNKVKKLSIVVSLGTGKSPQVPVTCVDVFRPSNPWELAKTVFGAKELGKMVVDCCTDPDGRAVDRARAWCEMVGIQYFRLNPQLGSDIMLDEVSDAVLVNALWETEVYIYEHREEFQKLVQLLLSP", "assay": "Competitive gel ABPP", "type": "biochemical", "details": "membrane lysate 1 mg/mL of transfected HEK293T cells, FP-Rh", "procedure,_shortened": "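HEK293T cells transiently transfected with mouse PLA2G6 cDNA (pCMV-SPORT6); membrane lysate (1 mg/mL) prepared. Lysate pre-exposed to test compound, then labelled with FP-Rh (1 μM final, 45 min, 37 °C). Gel band intensity compared with a control-treated sample.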"}, "C57BL/6 mice": {"test_system": "C57BL/6 mice", "assay": "Targeted LC-MS of brain lipid content of treated mice", "type": "in vivo, mouse", "procedure,_shortened": "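Mice received test compound or vehicle i.p. (single doses, 24 h; or 30 mg/kg time course), orally (24 h), or 30 mg/kg daily p.o. for four weeks (8-month-old mice). Brains harvested after isoflurane and cervical dislocation; lipids measured by targeted LC-MS. ABHD12(+/+) and (−/−) brains serve as reference; chronic data given as mean ± SEM.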"}}, "note": "Numbering of substitutions follows the chain as printed."}
{"compound": "FC(F)(F)Oc1ccc(Oc2ccnc(N3CCC(NC(=S)Nc4cccnc4)CC3)c2Cl)c(Cl)c1", "note": "[DO264, N-3-pyridyl-N’-(1-[3-chloro-4-{2-chloro-4-(trifluoromethoxy)phenoxy}pyridine-2-yl]piperidin-4-yl)thiourea]", "values": [{"measurement": "inhibition of mouse ABHD2 in vitro", "setting": "[1]", "value": "did not inhibit"}, {"measurement": "selectivity for ABHD12 over other mouse brain serine hydrolases", "setting": "[2]", "value": "excellent selectivity"}, {"measurement": "ABHD12 activity in THP-1 cells by competitive gel-based ABPP (in words)", "setting": "ABHD12", "value": "complete blockade"}, {"measurement": "inhibition of human ABHD2 in situ", "setting": "[3]", "value": "did not inhibit"}, {"measurement": "20:4 PS lipids of THP-1 cells", "setting": "THP-1 cells; 0.001-1 μM", "value": "concentration-dependent increase"}, {"measurement": "lyso-PS content of THP-1 cells", "setting": "THP-1 cells; DO264 0.001-1 μM, (S)-DO271 1 μM", "value": "substantial elevations"}, {"measurement": "inhibition of recombinantly expressed PLA2G6", "setting": "mouse PLA2G6", "value": "nor did the compound inhibit"}, {"measurement": "time post-dosing at which brain lyso-PS changes were maximal", "setting": "C57BL/6 mice; 30 mg/kg, i.p., detectable by 4 h", "value": 24, "unit": "h"}, {"measurement": "brain 20:4 lyso-PI", "setting": "C57BL/6 mice; 30 mg/kg, p.o., 24 h", "value": "increase"}, {"measurement": "brain lyso-PS and 20:4 PS after chronic treatment", "setting": "C57BL/6 mice; 8-month-old mice, 30 mg/kg daily, p.o., four weeks", "value": "Substantial elevations"}, {"measurement": "brain lyso-PS species and select 20:4 PS species", "setting": "C57BL/6 mice; DO264 1-60 mg/kg, (S)-DO271 60 mg/kg, i.p., 24 h", "value": "dose-dependently increased"}, {"measurement": "brain 2-AG", "setting": "C57BL/6 mice; brain tissue of treated mice", "value": "did not show changes"}, {"measurement": "dose at which maximal lyso-PS and 20:4 PS elevations were observed", "setting": "C57BL/6 mice; i.p., 24 h", "value": 30, "unit": "mg/kg"}]}
